System: patients with Rb+ advanced solid tumors or lymphomas
Test: Safety assessments, adverse events
Format: in vivo, human
Outline: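 Oral test compound given daily 3-weeks-on/1-week-off in 28-day cycles, with doses escalated by a Bayesian logistic regression model with overdose control. Safety assessments, including ECGs, were done at baseline and at regular intervals. AEs were graded by CTCAE v4.0 and classed as suspected related to treatment. All patients dosed at least once were included; summaries were descriptive per dose level.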

[1] = 900 mg 3-weeks-on/1-week-off, n = 13
[2] = 1,200 mg 3-weeks-on/1-week-off, n = 3
[3] = RDE 600 mg/day 3-weeks-on/1-week-off
[4] = of 67 patients treated at the RDE

## CN(C)C(=O)c1cc2cnc(Nc3ccc(N4CCNCC4)cn3)nc2n1C1CCCC1 [ribociclib]
[1]
  Anemia, Grade 3/4, AE suspected related to study treatment: 0 n (%)
  Anemia, Grade All, AE suspected related to study treatment: 3 (23) n (%)
  Appetite decreased, Grade 3/4, AE suspected related to study treatment: 0 n (%)
  Appetite decreased, Grade All, AE suspected related to study treatment: 1 (8) n (%)
  Blood creatinine increased, Grade 3/4, AE suspected related to study treatment: 0 n (%)
  Blood creatinine increased, Grade All, AE suspected related to study treatment: 2 (15) n (%)
  Diarrhea, Grade 3/4, AE suspected related to study treatment: 0 n (%)
  Diarrhea, Grade All, AE suspected related to study treatment: 5 (39) n (%)
  Fatigue, Grade 3/4, AE suspected related to study treatment: 0 n (%)
  Fatigue, Grade All, AE suspected related to study treatment: 10 (77) n (%)
  Leukopenia, Grade 3/4, AE suspected related to study treatment: 4 (31) n (%)
  Leukopenia, Grade All, AE suspected related to study treatment: 9 (69) n (%)
  Lymphopenia, Grade 3/4, AE suspected related to study treatment: 4 (31) n (%)
  Lymphopenia, Grade All, AE suspected related to study treatment: 4 (31) n (%)
  Nausea, Grade 3/4, AE suspected related to study treatment: 0 n (%)
  Nausea, Grade All, AE suspected related to study treatment: 6 (46) n (%)
  Neutropenia, Grade 3/4, AE suspected related to study treatment: 5 (39) n (%)
  Neutropenia, Grade All, AE suspected related to study treatment: 9 (69) n (%)
  Thrombocytopenia, Grade 3/4, AE suspected related to study treatment: 0 n (%)
  Thrombocytopenia, Grade All, AE suspected related to study treatment: 6 (46) n (%)
  Vomiting, Grade 3/4, AE suspected related to study treatment: 0 n (%)
  Vomiting, Grade All, AE suspected related to study treatment: 3 (23) n (%)
[2]
  Anemia, Grade 3/4, AE suspected related to study treatment: 1 (33) n (%)
  Anemia, Grade All, AE suspected related to study treatment: 3 (100) n (%)
  Appetite decreased, Grade 3/4, AE suspected related to study treatment: 0 n (%)
  Appetite decreased, Grade All, AE suspected related to study treatment: 0 n (%)
  Blood creatinine increased, Grade 3/4, AE suspected related to study treatment: 0 n (%)
  Blood creatinine increased, Grade All, AE suspected related to study treatment: 0 n (%)
  Diarrhea, Grade 3/4, AE suspected related to study treatment: 0 n (%)
  Diarrhea, Grade All, AE suspected related to study treatment: 2 (67) n (%)
  Fatigue, Grade 3/4, AE suspected related to study treatment: 0 n (%)
  Fatigue, Grade All, AE suspected related to study treatment: 3 (100) n (%)
  Leukopenia, Grade 3/4, AE suspected related to study treatment: 0 n (%)
  Leukopenia, Grade All, AE suspected related to study treatment: 0 n (%)
  Lymphopenia, Grade 3/4, AE suspected related to study treatment: 0 n (%)
  Lymphopenia, Grade All, AE suspected related to study treatment: 0 n (%)
  Nausea, Grade 3/4, AE suspected related to study treatment: 0 n (%)
  Nausea, Grade All, AE suspected related to study treatment: 3 (100) n (%)
  Neutropenia, Grade 3/4, AE suspected related to study treatment: 1 (33) n (%)
  Neutropenia, Grade All, AE suspected related to study treatment: 2 (67) n (%)
  Thrombocytopenia, Grade 3/4, AE suspected related to study treatment: 1 (33) n (%)
  Thrombocytopenia, Grade All, AE suspected related to study treatment: 2 (67) n (%)
  Vomiting, Grade 3/4, AE suspected related to study treatment: 0 n (%)
  Vomiting, Grade All, AE suspected related to study treatment: 3 (100) n (%)
All doses, N = 132
  Anemia, Grade 3/4, AE suspected related to study treatment: 4 (3) n (%)
  Anemia, Grade All, AE suspected related to study treatment: 34 (26) n (%)
  Appetite decreased, Grade 3/4, AE suspected related to study treatment: 0 n (%)
  Appetite decreased, Grade All, AE suspected related to study treatment: 13 (10) n (%)
  Blood creatinine increased, Grade 3/4, AE suspected related to study treatment: 0 n (%)
  Blood creatinine increased, Grade All, AE suspected related to study treatment: 14 (11) n (%)
  Diarrhea, Grade 3/4, AE suspected related to study treatment: 2 (2) n (%)
  Diarrhea, Grade All, AE suspected related to study treatment: 31 (23) n (%)
  Fatigue, Grade 3/4, AE suspected related to study treatment: 3 (2) n (%)
  Fatigue, Grade All, AE suspected related to study treatment: 59 (45) n (%)
  Leukopenia, Grade 3/4, AE suspected related to study treatment: 22 (17) n (%)
  Leukopenia, Grade All, AE suspected related to study treatment: 57 (43) n (%)
  Lymphopenia, Grade 3/4, AE suspected related to study treatment: 21 (16) n (%)
  Lymphopenia, Grade All, AE suspected related to study treatment: 32 (24) n (%)
  Nausea, Grade 3/4, AE suspected related to study treatment: 2 (2) n (%)
  Nausea, Grade All, AE suspected related to study treatment: 56 (42) n (%)
  Neutropenia, Grade 3/4, AE suspected related to study treatment: 36 (27) n (%)
  Neutropenia, Grade All, AE suspected related to study treatment: 60 (46) n (%)
  Thrombocytopenia, Grade 3/4, AE suspected related to study treatment: 10 (8) n (%)
  Thrombocytopenia, Grade All, AE suspected related to study treatment: 40 (30) n (%)
  Vomiting, Grade 3/4, AE suspected related to study treatment: 0 n (%)
  Vomiting, Grade All, AE suspected related to study treatment: 34 (26) n (%)
[3]
  grade 3/4 neutropenia: 28%
  grade 3/4 thrombocytopenia: 9%
All 132 patients
  treatment-related fatigue, grade 3/4: 2%
  treatment-related nausea, grade 3/4: 2%
  treatment-related neutropenia, all-grade: 46%
All patients
  clinically significant arrhythmias: No clinically significant arrhythmias were observed
[4]
  patients requiring dose reduction to 400 mg/day: 16
  patients with dose interruption without reduction: 13
